# ChEMBL document CHEMBL1142267, “Optimization of alpha-ketooxazole inhibitors of fatty acid amide hydrolase” (J Med Chem, 2008)
# Legend:
# [1] = molecular target: T1, Fatty-acid amide hydrolase 1 (Rattus norvegicus, UniProt P97612); experiment: Inhibition of rat recombinant FAAH expressed in Escherichia coli
# T1 sequence (P97612 whole entry): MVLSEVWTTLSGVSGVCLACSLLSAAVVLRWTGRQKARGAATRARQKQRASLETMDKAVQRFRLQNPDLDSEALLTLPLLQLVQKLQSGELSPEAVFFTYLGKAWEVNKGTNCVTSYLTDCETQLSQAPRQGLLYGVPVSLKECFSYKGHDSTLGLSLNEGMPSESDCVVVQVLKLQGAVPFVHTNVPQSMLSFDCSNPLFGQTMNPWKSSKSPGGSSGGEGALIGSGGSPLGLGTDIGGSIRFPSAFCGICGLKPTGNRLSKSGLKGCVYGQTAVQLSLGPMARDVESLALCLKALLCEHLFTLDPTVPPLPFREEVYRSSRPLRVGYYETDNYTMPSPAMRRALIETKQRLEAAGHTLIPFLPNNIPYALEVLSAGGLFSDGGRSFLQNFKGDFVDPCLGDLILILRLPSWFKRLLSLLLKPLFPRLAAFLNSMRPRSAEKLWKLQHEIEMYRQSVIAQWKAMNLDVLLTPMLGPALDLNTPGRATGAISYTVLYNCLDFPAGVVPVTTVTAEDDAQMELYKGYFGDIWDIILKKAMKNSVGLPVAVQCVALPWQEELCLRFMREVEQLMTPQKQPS
# Liver carboxylesterase 1 = molecular target: T2, Liver carboxylesterase 1 (Homo sapiens, UniProt P23141)
# T2 sequence (P23141 whole entry): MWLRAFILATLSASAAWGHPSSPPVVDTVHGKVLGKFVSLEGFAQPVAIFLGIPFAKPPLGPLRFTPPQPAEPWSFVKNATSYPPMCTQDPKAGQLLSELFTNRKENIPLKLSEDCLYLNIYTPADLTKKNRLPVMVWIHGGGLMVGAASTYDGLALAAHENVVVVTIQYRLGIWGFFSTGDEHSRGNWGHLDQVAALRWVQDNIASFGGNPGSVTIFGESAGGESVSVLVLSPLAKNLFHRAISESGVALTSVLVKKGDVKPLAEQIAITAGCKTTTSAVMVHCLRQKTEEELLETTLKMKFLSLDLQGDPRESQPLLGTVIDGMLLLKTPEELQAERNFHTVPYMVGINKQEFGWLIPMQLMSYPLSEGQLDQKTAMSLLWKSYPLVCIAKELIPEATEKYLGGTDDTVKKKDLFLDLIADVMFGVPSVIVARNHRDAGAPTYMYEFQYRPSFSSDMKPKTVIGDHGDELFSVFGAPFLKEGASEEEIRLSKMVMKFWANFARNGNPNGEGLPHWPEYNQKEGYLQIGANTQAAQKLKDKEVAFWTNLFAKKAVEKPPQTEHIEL
# [2] = molecular target: T3, Neutral cholesterol ester hydrolase 1 (Homo sapiens, UniProt Q6PIU2); experiment: Inhibition of KIAA1363
# T3 sequence (Q6PIU2 whole entry): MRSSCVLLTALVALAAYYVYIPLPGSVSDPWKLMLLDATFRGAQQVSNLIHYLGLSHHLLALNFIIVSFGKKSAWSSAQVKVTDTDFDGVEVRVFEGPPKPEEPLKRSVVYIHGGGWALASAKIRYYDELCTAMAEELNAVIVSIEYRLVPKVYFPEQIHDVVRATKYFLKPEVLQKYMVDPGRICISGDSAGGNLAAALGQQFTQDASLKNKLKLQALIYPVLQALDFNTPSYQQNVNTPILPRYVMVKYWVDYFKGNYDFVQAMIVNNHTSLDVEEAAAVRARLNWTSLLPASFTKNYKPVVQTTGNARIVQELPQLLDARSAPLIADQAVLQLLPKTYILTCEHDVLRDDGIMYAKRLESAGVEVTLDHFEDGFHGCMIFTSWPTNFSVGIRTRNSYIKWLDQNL
# [3] = Selectivity for rat recombinant FAAH over KIAA1363
# [4] = Selectivity for TGH over rat recombinant FAAH
# [5] = Selectivity for rat recombinant FAAH over TGH
# [6] = molecular target: T4, Fatty-acid amide hydrolase 1 (Homo sapiens, UniProt O00519); experiment: Inhibition of human recombinant FAAH expressed COS7 cells; format: cell-based, COS-7
# T4 sequence (O00519 whole entry): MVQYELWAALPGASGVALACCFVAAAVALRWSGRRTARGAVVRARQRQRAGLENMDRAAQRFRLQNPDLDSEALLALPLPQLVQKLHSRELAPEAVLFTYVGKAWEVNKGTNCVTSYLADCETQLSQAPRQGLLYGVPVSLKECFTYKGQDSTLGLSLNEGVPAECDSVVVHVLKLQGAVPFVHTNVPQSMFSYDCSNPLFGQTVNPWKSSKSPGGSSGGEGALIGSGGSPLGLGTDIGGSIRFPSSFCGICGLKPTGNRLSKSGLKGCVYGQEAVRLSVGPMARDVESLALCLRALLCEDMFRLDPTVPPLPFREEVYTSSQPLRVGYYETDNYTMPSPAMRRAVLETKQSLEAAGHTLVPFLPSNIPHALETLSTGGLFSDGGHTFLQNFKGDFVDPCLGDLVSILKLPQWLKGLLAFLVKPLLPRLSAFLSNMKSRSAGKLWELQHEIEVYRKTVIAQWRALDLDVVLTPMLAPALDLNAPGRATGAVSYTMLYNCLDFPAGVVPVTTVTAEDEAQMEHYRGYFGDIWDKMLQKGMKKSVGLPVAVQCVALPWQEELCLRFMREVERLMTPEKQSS
# How it was run: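 Enzyme source was solubilized membrane lysate of COS-7 cells transiently transfected with full-length human FAAH cDNA. Substrate 10 µM 14C-oleamide in pH 9.0 Tris/EDTA/glycerol/Triton X-100/Hepes buffer at room temperature, with three inhibitor concentrations. Reactions quenched in 0.1 N HCl at three time points, then EtOAc extraction and TLC of oleamide versus oleic acid. Ki from Dixon plot.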
# [7] = molecular target: T4, Fatty-acid amide hydrolase 1
IC50 [1],Ki [1],IC50 (Liver carboxylesterase 1),IC50 [2],Ratio IC50 [3],Selectivity ratio [4],Ratio IC50 [5],Ki [6],Selectivity ratio [3],Ki [7],Compound
180 nM,16 nM,4.5 nM,> 100000 nM,> 550,1,0.025,–,–,–,O=C(CCc1ccc(-c2ccccc2)cc1)c1ncco1
270 nM,25 nM,270 nM,> 100000 nM,> 370,1,1,–,–,–,O=C(CCc1ccc(COc2ccccc2)cc1)c1ncco1
500 nM,77 nM,30 nM,> 100000 nM,> 200,1,0.06,–,–,–,O=C(CCc1ccc(Oc2ccccc2)cc1)c1ncco1

# More lines, now with the values behind:
Compound,IC50 [1],Ki [1],IC50 (Liver carboxylesterase 1),IC50 [2],Ratio IC50 [3],Selectivity ratio [4],Ratio IC50 [5],Ki [6],Selectivity ratio [3],Ki [7]
N#Cc1cnc(C(=O)CCc2ccc(COc3ccccc3)cc2)o1,2 nM,0.5 nM,100 nM,19000 nM,9500,–,50,0.51 nM,> 1000,–
CCCCCCCC/C=C\CCCCCCCC(=O)c1ncco1,–,–,–,–,–,–,–,–,–,100 nM
N#Cc1cnc(C(=O)CCc2ccc(Oc3ccccc3)cc2)o1,5 nM,0.8 nM,16 nM,20000 nM,4000,–,3,0.85 nM,> 1000,–
O=C(CCc1ccc(COc2ccccc2)cc1)c1ncc(C(F)(F)F)o1,–,0.8 nM,–,–,–,–,–,0.67 nM,–,–
O=C(CCc1ccc(Oc2ccccc2)cc1)c1ncc(C(F)(F)F)o1,–,2 nM,–,–,–,–,–,1 nM,–,–
